Measured values as given in ChEMBL document CHEMBL1140207, “A small molecule inhibitor, 1,2,4,5-benzenetetraamine tetrahydrochloride, targeting the y397 site of focal adhesion kinase decreases tumor growth” (J Med Chem, 2008).
Calls of active or inactive are those of the source. The calls are words filed in the database; no cut-off is given here.

Key:
C8161 = assay: Cytotoxicity against human C8161 cells assessed as decrease in cell viability at 100 uM after 24 hrs by MTT assay; type: functional, cell-based
How it was run: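 Cells from breast cancer and melanoma lines were exposed to compound for 24 h and viability was read by MTT assay. A reference FAK inhibitor served as the control.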

[1] = molecular target: Protein-tyrosine kinase 2-beta (Homo sapiens) (UniProt Q14289); assay: Inhibition of recombinant Pyk2 at 1 uM
How it was run: (§1)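 Commercial kinase profiling panel: recombinant enzymes (including FAK kinase domain 411-686 a.a.) tested with 1 μM compound, 10 μM ATP and kinase substrates; % inhibition versus untreated; mean ± SE of two independent experiments.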

Mus musculus [2] = assay: Inhibition of tumor growth in human BT474 cells xenografted in mouse assessed as animal death at 30 mg/kg administered daily for 5 days per week measured after 23 days; type: organism-based, BT-474; design: dose 30 mg/kg; conditions: in vivo, 552 h
How it was run: (§2)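 BT474 breast cancer cells were injected subcutaneously into 5 mice. Dosing at 30 mg/kg started the day after injection and was given daily, 5 days per week. Five untreated mice served as controls.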

[3] = molecular target: Epidermal growth factor receptor (Homo sapiens) (UniProt P00533); assay: Inhibition of recombinant EGFR at 1 uM; how it was run: as §1
[4] = molecular target: Protein-tyrosine kinase 2-beta (Homo sapiens) (UniProt Q14289); assay: Inhibition of recombinant full length Pyk2 autophosphorylation expressed in baculovirus by SDS-PAGE
How it was run: (§3)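 In vitro autophosphorylation: 0.1 μg purified recombinant FAK or Pyk-2 with γ-32P-ATP and varying inhibitor doses, 10 min at room temperature; three independent experiments.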

MCF7 = assay: Cytotoxicity against human MCF7 cells assessed as decrease in cell viability at 100 uM after 24 hrs by MTT assay; type: functional, cell-based
How it was run: (§4)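 Cells given each compound at 100 μM for 24 h, then MTT viability assay; known FAK inhibitor 1a used as reference control.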

Mus musculus [5] = assay: Inhibition of tumor growth in human BT474 cells xenografted in mouse assessed as animal weight loss at 30 mg/kg administered daily for 5 days per week measured after 23 days; type: organism-based, BT-474; design: dose 30 mg/kg; conditions: in vivo, 552 h; how it was run: as §2
BT-474 [6] = assay: Inhibition of tumor growth in human BT474 cells xenografted in mouse assessed as tumor volume at 30 mg/kg administered daily for 5 days per week measured after 23 days; type: functional, organism-based; design: dose 30 mg/kg
How it was run: (§5)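 BT474 cells injected subcutaneously into mice (5 per group); dosing at 30 mg/kg daily, 5 days per week, starting the day after injection; untreated mice as controls.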

[7] = molecular target: Hepatocyte growth factor receptor (Homo sapiens) (UniProt P08581); assay: Inhibition of recombinant Met at 1 uM; how it was run: as §1
BT-474 [8] = assay: Induction of apoptosis in human BT474 cells assessed as cleavage of 89 kDa PARP at 100 uM after 24 hrs by Western blotting; type: functional, cell-based
How it was run: (§6)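 BT474 cells treated at various doses; lysates immunoblotted with PARP antibody, scoring cleaved 89 kDa fragment.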

[9] = molecular target: Focal adhesion kinase 1 (Homo sapiens) (UniProt Q05397); assay: Inhibition of FAK-Y397 phosphorylation in human BT474 cells at 100 uM by Western blotting; type: cell-based; conditions: BT-474, TDE = time-dependent effect
How it was run: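 BT474 cells given 100 μM for 1–24 h; Y397-FAK and total FAK normalized to β-actin by densitometry, expressed relative to untreated; three independent experiments, mean ± SE.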

[10] = molecular target: PI3-kinase p110-delta/p85-alpha (Homo sapiens) (UniProt P27986+O00329); assay: Inhibition of recombinant PI3 kinase p110delta/p85-alpha subunit at 1 uM; how it was run: as §1
[11] = molecular target: Insulin-like growth factor 1 receptor (Homo sapiens) (UniProt P08069); assay: Inhibition of recombinant IGF1R at 1 uM; how it was run: as §1
[12] = molecular target: Focal adhesion kinase 1 (Homo sapiens) (UniProt Q05397); assay: Inhibition of total FAK autophosphorylation in human BT474 cells at 100 uM after 24 hrs by Western blotting; type: cell-based; conditions: BT-474
How it was run: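 BT474 lysates immunoprecipitated with FAK antibody, blotted with phosphotyrosine antibody, then stripped and reprobed for FAK.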

[13] = molecular target: Proto-oncogene tyrosine-protein kinase Src (Homo sapiens) (UniProt P12931); assay: Inhibition of c-Src phosphorylation in human BT474 cells at 100 uM after 24 hrs by Western blotting; type: cell-based; conditions: BT-474
T47D = assay: Cytotoxicity against human T47D cells assessed as decrease in cell viability at 100 uM after 24 hrs by MTT assay; type: functional, cell-based; how it was run: as §4
[14] = molecular target: Vascular endothelial growth factor receptor 3 (Homo sapiens) (UniProt P35916); assay: Inhibition of recombinant Flt4 at 1 uM; how it was run: as §1
BT-474 [15] = assay: Induction of apoptosis in human BT474 cells assessed as cleavage of 89 kDa PARP at 1 uM after 24 hrs by Western blotting; type: functional, cell-based; how it was run: as §6
Paxillin (Homo sapiens) [16] = molecular target: Paxillin (Homo sapiens) (UniProt P49023); assay: Inhibition of paxillin phosphorylation in human BT474 cells at 100 uM after 24 hrs by Western blotting; type: cell-based; conditions: BT-474
[17] = molecular target: Focal adhesion kinase 1 (Homo sapiens) (UniProt Q05397); assay: Inhibition of FAK-Y397 phosphorylation in human BT474 cells after 24 hrs by Western blotting; type: cell-based; conditions: BT-474
How it was run: (§7)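 BT474 cells treated at different doses; Western blot for Y397-FAK then total FAK, plus Y402-Pyk-2; β-actin for loading.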

[18] = molecular target: Vascular endothelial growth factor receptor 3 (Homo sapiens) (UniProt P35916); assay: Inhibition of VEGFR3 phosphorylation in human BT474 cells at 100 uM after 24 hrs by Western blotting; type: cell-based; conditions: BT-474
BT-474 [19] = assay: Inhibition of human BT474 cells adhesion on collagen coated plates after 3 hrs by crystal violet staining
[20] = Effect on human MCF10A cell survival assessed as cell detachment at 100 uM after 24 hrs by hemocytometer; type: ADME, cell-based; conditions: mcf-10a
How it was run: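 Normal breast MCF10A cells were treated with a range of compound doses. Detached cells were counted on a hemacytometer, and values are means ± standard errors of three independent experiments.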

Paxillin (Homo sapiens) [21] = molecular target: Paxillin (Homo sapiens) (UniProt P49023); assay: Inhibition of paxillin-Y118 phosphorylation in human BT474 cells at 100 uM after 24 hrs by Western blotting; type: cell-based; conditions: BT-474
How it was run: (§8)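 BT474 cells treated 100 μM for 24 h; Western blot with Y397-FAK and Y118-paxillin antibodies, total FAK, paxillin and β-actin as expression/loading references.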

A549 = assay: Cytotoxicity against human A549 cells assessed as decrease in cell viability at 100 uM after 24 hrs by MTT assay; type: functional, cell-based
[22] = molecular target: Platelet-derived growth factor receptor alpha (Homo sapiens) (UniProt P16234); assay: Inhibition of recombinant PDGFRa at 1 uM; how it was run: as §1
BT-474 [23] = assay: Cytotoxicity against human BT474 cells assessed as decrease in cell viability at 100 uM after 24 hrs by MTT assay; type: functional, cell-based; how it was run: as §4
[24] = molecular target: RAF proto-oncogene serine/threonine-protein kinase (Homo sapiens) (UniProt P04049); assay: Inhibition of recombinant c-RAF at 1 uM; how it was run: as §1
BT-474 [25] = assay: Effect on human BT474 cell survival assessed as cell detachment at 50 uM after 24 hrs by hemocytometer; type: functional
How it was run: (§9)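 BT474 cells treated at a range of doses; detached cells counted on a hemacytometer; means ± standard errors of three independent experiments, versus untreated cells.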

BT-474 [26] = assay: Effect on human BT474 cell survival assessed as cell detachment at 100 uM after 24 hrs by hemocytometer; type: functional; how it was run: as §9
BT-474 [27] = assay: Effect on human BT474 cell survival assessed as cell detachment after 24 hrs by hemocytometer; type: functional, cell-based; how it was run: as §9
HT-29 = assay: Cytotoxicity against human HT-29 cells assessed as decrease in cell viability at 100 uM after 24 hrs by MTT assay; type: functional, cell-based
BT-474 [28] = assay: Induction of apoptosis in human BT474 cells assessed as presence of apoptotic nuclei at 100 uM after 24 hrs by […] staining; type: functional, cell-based
How it was run: (§10)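 BT474 cells treated 24 h at various doses; apoptotic nuclei scored by Hoechst staining; means ± SD of four independent experiments versus untreated cells.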

[29] = molecular target: Protein-tyrosine kinase 2-beta (Homo sapiens) (UniProt Q14289); assay: Inhibition of Pyk2-Y402 phosphorylation in human BT474 cells at 100 uM after 24 hrs by Western blotting; type: cell-based; conditions: BT-474; how it was run: as §7
BT-474 [30] = assay: Effect on human BT474 cell survival assessed as cell detachment at 100 to 200 uM after 24 hrs by hemocytometer; type: functional; how it was run: as §9
BT-474 [31] = assay: Inhibition of tumor growth in human BT474 cells xenografted in mouse assessed as reduction in tumor weight at 30 mg/kg administered daily for 5 days per week measured after 23 days; type: functional, organism-based; design: dose 30 mg/kg; how it was run: as §5
[32] = molecular target: Focal adhesion kinase 1 (Homo sapiens) (UniProt Q05397); assay: Inhibition of FAK-Y397 phosphorylation in human BT474 cells at 100 uM after 24 hrs by Western blotting; type: cell-based; conditions: BT-474; how it was run: as §8
BT-474 [33] = assay: Induction of necrosis in non-apoptotic human BT474 cells after 24 hrs by propidium iodide staining based Zeiss fluorescent microscope; type: functional, cell-based
How it was run: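 BT474 cells treated at 10 and 100 μM, collected, stained 10 min with propidium iodide (10 μg/ml) for dead necrotic cells plus Hoechst (10 μg/ml) for nuclei; examined by fluorescence microscopy.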

[34] = molecular target: Proto-oncogene tyrosine-protein kinase Src (Homo sapiens) (UniProt P12931); assay: Inhibition of recombinant c-Src at 1 uM; how it was run: as §1
BT-474 [35] = assay: Induction of apoptosis in human BT474 cells assessed as cleavage of 89 kDa PARP after 24 hrs by Western blotting
[36] = molecular target: Focal adhesion kinase 1 (Homo sapiens) (UniProt Q05397); assay: Inhibition of recombinant full length FAK-mediated GST-paxillin […] expressed in baculovirus by SDS-PAGE
How it was run: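 Purified recombinant FAK (0.1 μg) with GST-paxillin substrate, γ-32P-ATP and varying inhibitor doses, 10 min at room temperature.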

BT-474 [37] = assay: Induction of apoptosis in human BT474 cells at 50 to 100 uM after 24 hrs by […] staining; type: functional; how it was run: as §10
[38] = molecular target: Focal adhesion kinase 1 (Homo sapiens) (UniProt Q05397); assay: Inhibition of recombinant full length FAK autophosphorylation expressed in baculovirus by SDS-PAGE; how it was run: as §3
BT-474 [39] = assay: Cytotoxicity against human BT474 cells assessed as decrease in cell viability after 24 hrs by MTT assay; type: functional, cell-based
How it was run: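 BT474 breast cancer cells exposed to a range of doses for 24 h; viability by MTT; mean of triplicate determinations ± SD versus untreated cells.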

[40] = molecular target: Focal adhesion kinase 1 (Homo sapiens) (UniProt Q05397); assay: Inhibition of recombinant FAK domain (411 to 686 amino acids) without N terminal domain containing Y397 site at 1 uM; how it was run: as §1
BT-474 [41] = assay: Effect on human BT474 cell survival assessed as cell detachment at 10 uM after 24 hrs by hemocytometer; type: functional; how it was run: as §9
BT-474 [42] = assay: Inhibition of human BT474 cells adhesion on collagen coated plates at 100 uM after 3 hrs by crystal violet staining

Protein-tyrosine kinase 2-beta (Homo sapiens), sequence (Q14289 whole entry, looked up, the tested form may be a part): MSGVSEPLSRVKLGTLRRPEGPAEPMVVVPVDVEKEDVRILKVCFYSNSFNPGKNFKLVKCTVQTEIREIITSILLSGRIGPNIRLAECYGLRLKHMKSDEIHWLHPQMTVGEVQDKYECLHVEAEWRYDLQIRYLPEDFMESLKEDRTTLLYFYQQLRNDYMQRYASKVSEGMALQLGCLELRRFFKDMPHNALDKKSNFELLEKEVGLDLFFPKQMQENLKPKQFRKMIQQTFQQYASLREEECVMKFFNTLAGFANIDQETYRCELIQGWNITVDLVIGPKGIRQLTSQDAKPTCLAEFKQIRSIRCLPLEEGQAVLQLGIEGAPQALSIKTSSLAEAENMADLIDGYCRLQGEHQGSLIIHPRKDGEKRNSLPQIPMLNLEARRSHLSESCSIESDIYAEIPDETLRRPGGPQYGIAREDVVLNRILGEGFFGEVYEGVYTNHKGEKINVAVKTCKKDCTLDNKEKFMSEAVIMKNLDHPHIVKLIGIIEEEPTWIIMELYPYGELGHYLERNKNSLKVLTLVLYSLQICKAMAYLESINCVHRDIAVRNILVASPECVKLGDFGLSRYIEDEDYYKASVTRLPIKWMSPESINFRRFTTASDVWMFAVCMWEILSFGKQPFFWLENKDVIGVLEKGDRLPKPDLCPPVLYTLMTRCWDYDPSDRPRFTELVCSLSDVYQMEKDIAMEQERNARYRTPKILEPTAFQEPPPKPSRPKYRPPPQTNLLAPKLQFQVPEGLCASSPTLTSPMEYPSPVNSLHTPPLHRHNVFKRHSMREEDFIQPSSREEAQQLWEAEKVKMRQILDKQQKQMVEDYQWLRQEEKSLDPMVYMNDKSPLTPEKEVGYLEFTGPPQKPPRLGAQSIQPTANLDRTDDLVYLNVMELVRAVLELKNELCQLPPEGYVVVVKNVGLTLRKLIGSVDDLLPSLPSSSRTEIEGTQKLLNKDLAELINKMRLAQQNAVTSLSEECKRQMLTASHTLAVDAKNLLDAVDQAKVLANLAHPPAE
Focal adhesion kinase 1 (Homo sapiens), sequence (Q05397 2-1052 limits assumed): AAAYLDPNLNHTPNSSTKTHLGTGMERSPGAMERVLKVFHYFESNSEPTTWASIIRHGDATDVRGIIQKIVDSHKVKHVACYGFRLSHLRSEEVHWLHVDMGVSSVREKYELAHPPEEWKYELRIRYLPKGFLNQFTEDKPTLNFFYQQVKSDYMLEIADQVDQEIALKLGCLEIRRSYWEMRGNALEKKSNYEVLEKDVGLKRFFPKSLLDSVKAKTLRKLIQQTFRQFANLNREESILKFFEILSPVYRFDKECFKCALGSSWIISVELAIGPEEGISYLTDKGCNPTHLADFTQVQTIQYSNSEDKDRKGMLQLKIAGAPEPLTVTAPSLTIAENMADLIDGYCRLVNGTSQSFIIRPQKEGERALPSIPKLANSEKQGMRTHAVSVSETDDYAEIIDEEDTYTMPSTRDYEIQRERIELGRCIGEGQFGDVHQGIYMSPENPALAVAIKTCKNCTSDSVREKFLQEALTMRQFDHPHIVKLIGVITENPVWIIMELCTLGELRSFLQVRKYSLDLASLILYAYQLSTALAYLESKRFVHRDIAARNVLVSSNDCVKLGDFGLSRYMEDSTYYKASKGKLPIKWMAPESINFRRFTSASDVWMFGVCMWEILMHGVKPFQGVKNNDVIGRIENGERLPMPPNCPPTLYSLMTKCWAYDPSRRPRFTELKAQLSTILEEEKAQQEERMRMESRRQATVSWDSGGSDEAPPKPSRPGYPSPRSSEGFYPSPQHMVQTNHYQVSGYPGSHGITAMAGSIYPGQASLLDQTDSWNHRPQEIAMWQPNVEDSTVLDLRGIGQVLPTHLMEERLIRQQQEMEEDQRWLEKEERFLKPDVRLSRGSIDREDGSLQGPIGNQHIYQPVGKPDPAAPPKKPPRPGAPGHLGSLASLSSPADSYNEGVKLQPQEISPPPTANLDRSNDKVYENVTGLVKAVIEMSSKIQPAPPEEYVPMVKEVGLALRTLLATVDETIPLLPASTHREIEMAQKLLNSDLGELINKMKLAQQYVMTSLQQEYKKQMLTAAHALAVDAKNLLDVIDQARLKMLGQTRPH
Proto-oncogene tyrosine-protein kinase Src (Homo sapiens), sequence (P12931 2-536 limits assumed): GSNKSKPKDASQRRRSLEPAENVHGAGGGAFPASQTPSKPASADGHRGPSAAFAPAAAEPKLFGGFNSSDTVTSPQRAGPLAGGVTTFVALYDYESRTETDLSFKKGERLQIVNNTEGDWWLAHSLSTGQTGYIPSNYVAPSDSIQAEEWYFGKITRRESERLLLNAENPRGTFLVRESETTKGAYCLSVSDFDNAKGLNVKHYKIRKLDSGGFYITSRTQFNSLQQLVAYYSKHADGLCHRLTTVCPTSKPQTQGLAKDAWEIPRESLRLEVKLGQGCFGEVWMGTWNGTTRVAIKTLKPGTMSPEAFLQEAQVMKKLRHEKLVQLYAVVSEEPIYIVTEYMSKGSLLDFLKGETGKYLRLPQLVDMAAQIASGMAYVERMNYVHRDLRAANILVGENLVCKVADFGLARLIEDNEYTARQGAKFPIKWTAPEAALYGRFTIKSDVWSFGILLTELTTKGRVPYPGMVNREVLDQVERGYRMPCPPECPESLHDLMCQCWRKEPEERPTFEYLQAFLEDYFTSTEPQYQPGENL
Vascular endothelial growth factor receptor 3 (Homo sapiens), sequence (P35916 whole entry): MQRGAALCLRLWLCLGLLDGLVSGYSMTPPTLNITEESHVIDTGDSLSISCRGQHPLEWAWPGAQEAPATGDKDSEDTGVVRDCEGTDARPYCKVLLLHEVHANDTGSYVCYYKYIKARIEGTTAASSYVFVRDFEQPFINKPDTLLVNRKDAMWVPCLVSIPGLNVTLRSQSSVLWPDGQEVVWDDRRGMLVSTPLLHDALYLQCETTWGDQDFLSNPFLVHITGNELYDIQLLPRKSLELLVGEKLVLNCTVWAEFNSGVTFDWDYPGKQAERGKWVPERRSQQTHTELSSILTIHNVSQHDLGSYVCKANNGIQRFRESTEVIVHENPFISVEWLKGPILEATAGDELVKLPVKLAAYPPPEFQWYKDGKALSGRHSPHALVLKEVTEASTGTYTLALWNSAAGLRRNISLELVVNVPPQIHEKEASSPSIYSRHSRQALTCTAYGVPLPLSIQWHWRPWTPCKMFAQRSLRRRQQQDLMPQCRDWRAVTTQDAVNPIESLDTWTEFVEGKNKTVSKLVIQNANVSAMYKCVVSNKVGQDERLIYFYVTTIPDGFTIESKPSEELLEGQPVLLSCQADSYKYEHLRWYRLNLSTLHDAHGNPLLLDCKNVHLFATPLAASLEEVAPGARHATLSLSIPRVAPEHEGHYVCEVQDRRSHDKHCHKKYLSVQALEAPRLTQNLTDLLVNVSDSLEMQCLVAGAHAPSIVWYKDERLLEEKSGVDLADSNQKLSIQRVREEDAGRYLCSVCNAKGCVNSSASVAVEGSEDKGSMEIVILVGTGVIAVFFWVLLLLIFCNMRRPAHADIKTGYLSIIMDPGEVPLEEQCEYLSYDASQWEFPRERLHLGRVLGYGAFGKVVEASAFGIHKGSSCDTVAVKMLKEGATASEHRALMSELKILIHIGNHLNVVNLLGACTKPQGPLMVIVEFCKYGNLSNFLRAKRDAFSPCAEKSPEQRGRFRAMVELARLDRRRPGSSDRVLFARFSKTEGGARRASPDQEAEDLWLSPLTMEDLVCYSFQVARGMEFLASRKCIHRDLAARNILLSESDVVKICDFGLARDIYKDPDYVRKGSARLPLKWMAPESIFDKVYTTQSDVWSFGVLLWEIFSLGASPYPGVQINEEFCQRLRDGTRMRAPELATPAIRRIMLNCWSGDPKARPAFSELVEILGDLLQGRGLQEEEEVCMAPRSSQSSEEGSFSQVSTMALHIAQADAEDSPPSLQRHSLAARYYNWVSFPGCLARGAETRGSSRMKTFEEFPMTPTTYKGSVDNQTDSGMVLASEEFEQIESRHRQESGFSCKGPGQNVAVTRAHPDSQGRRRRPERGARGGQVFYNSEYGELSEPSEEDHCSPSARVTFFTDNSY
Paxillin (Homo sapiens), sequence (P49023 whole entry): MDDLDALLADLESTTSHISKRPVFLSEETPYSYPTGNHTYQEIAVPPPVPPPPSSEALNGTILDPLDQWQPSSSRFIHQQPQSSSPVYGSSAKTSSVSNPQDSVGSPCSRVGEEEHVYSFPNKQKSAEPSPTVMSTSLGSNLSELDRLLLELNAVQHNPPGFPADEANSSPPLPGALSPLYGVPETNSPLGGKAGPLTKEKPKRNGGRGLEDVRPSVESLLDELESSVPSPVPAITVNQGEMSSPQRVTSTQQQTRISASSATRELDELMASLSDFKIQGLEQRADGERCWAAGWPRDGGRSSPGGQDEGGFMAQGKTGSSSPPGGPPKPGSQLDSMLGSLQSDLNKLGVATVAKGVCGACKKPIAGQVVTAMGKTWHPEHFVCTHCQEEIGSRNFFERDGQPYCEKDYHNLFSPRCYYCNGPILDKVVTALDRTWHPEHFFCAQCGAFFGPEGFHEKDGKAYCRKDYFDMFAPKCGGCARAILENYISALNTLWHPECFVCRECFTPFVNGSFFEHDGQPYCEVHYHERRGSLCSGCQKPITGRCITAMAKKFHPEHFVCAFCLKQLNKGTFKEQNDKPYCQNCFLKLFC

Which Activity (C8161) does the source give for `O=S1(=O)N2CN3CCN(C2)CN1C3` here?
The Activity was “Active”.

Which results are given for `Cl.Nc1cc(N)c(N)cc1N`?
Activity [1]: inactive; Activity (Mus musculus [2]): Non-toxic; Activity [3]: inactive; Activity [4]: inactive; Activity (MCF7): Active; Activity (Mus musculus [5]): Non-toxic; Activity (BT-474 [6]): Active; Activity [7]: inactive; Activity (BT-474 [8]): inactive; Activity [9]: tde; Activity [10]: inactive; Activity [11]: inactive; Activity [12]: Active; Activity [13]: inactive; Activity (T47D): Active; Activity [14]: inactive; Activity (BT-474 [15]): inactive; Activity (Paxillin (Homo sapiens) [16]): Active; Activity [17]: Dose-dependent effect; Activity [18]: inactive; Activity (BT-474 [19]): Dose-dependent effect; Activity [20]: 15%; Activity (Paxillin (Homo sapiens) [21]): Active; Activity (A549): Active; Activity [22]: inactive; Activity (BT-474 [23]): Active; Activity (C8161): Active; Activity [24]: inactive; Activity (BT-474 [25]): 38%; Activity (BT-474 [26]): 64%; Activity (BT-474 [27]): Dose-dependent effect; Activity (HT-29): Active; Activity (BT-474 [28]): inactive; Activity [29]: inactive; Activity (BT-474 [30]): 64%; Activity (BT-474 [31]): Active; Activity [32]: Active; Activity (BT-474 [33]): Dose-dependent effect; Activity [34]: inactive; Activity (BT-474 [35]): Active; Activity [36]: Dose-dependent effect; Activity (BT-474 [37]): <5%; Activity [38]: Dose-dependent effect; Activity (BT-474 [39]): Dose-dependent effect; Activity [40]: inactive; Activity (BT-474 [41]): 8%; Activity (BT-474 [42]): Active
